Reference: ChEMBL document CHEMBL1145213, “Lipopolysaccharide sequestrants: structural correlates of activity and toxicity in novel acylhomospermines” (J Med Chem, 2005)

Columns and labels:
Mus musculus [1] = test: Protection of LPS-induced lethality in mice was determined after administration of 0 ug and activity expressed as dead/total (5/5); format: functional
Mus musculus [2] = test: Protection of LPS-induced lethality in mice was determined after administration of 100 ug and activity expressed as dead/total (2/5); format: functional
Mus musculus [3] = test: Protection of LPS-induced lethality in mice was determined after administration of 200 ug and activity expressed as dead/total (1/5); format: functional
Mus musculus [4] = test: Protection of LPS-induced lethality in mice was determined after administration of 500 ug and activity expressed as dead/total (4/5); format: functional
[5] = In vitro inhibitory concentration required to inhibit LPS-induced nitric oxide production in J774A.1 cells; format: functional, cell-based; settings: Mus musculus, J774.A1
In short: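 Murine J774A.1 macrophages were plated at ~10^5/ml and stimulated with 10 ng/ml LPS. Serially diluted compounds were added at the same time, with polymyxin B as reference, and cells were incubated for 16 h. Nitrite in the supernatant was measured by Griess reaction (15 min, room temperature, dark; A535) against a sodium nitrite standard curve. IC50 was taken from dose-response. Viability was checked in parallel by XTT.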

Lipopolysaccharide (LPS) [6] = test: Effective dose required for binding to lipopolysaccharide using Fluorescence Displacement Assay
In short: (§1)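 BODIPY-TR-cadaverine displacement from LPS. Compounds from 5 mM DMSO stocks were serially diluted two-fold in 50 mM Tris pH 7.4 down to 0.596 nM final. An LPS/probe mixture was added and end-point fluorescence was read at 620 nm; probe de-quenching reports binding. ED50 was computed from displacement curves, with polymyxin B as the reference on every plate.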

Homo sapiens = species on record: Homo sapiens; test: Inhibitory concentration required to inhibit LPS-induced TNF-alpha production in ex vivo human whole blood assay; format: functional, organism-based
In short: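 Fresh EDTA-anticoagulated whole blood from healthy volunteers was mixed with an equal volume of 20 ng/ml E. coli O111:B4 LPS plus graded compound concentrations diluted in saline and incubated for 4 h. TNF-α was quantified by a multiplexed flow-cytometric cytokine bead array against recombinant cytokine standards. IC50 was derived from dose-response.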

Mus musculus [7] = test: Protection of LPS-induced lethality in mice was determined after administration of 50 ug and activity expressed as dead/total (4/5); format: functional
Lipopolysaccharide (LPS) [8] = test: Effective dose required for binding to lipopolysaccharide using Fluorescence Displacement Assay; Range is ~1-2 uM; in short: as §1
Mus musculus [9] = test: Protection of LPS-induced lethality in mice was determined after administration of 10 ug and activity expressed as dead/total (5/5); format: functional
Mus musculus [10] = test: Protection of LPS-induced lethality in mice was determined after administration of 50 ug and activity expressed as dead/total (5/5); format: functional
Mus musculus [11] = test: Protection of LPS-induced lethality in mice was determined after administration of 100 ug and activity expressed as dead/total (4/5); format: functional
Mus musculus [12] = test: Protection of LPS-induced lethality in mice was determined after administration of 50 ug and activity expressed as dead/total (2/5); format: functional
Mus musculus [13] = test: Protection of LPS-induced lethality in mice was determined after administration of 100 ug and activity expressed as dead/total (0/5); format: functional
Mus musculus [14] = test: Protection of LPS-induced lethality in mice was determined after administration of 200 ug and activity expressed as dead/total (0/5); format: functional
Mus musculus [15] = test: Protection of LPS-induced lethality in mice sensitized by D-galactosamine was determined after 200 ug administered ip at 0 hour and activity expressed as dead/total (0/5); format: functional
Mus musculus [16] = test: Protection of LPS-induced lethality in mice sensitized by D-galactosamine was determined after 200 ug administered ip at 1 hour and activity expressed as dead/total (5/5); format: functional
Mus musculus [17] = test: Protection of LPS-induced lethality in mice sensitized by D-galactosamine was determined after 200 ug administered ip at 2 hour and activity expressed as dead/total (4/5); format: functional
Mus musculus [18] = test: Protection of LPS-induced lethality in mice sensitized by D-galactosamine was determined after 200 ug administered ip at -2 hour and activity expressed as dead/total (0/5); format: functional
Mus musculus [19] = test: Protection of LPS-induced lethality in mice sensitized by D-galactosamine was determined after 200 ug administered ip at -4 hour and activity expressed as dead/total (1/5); format: functional
Mus musculus [20] = test: Protection of LPS-induced lethality in mice sensitized by D-galactosamine was determined after 200 ug administered ip at -6 hour and activity expressed as dead/total (1/5); format: functional
Lipopolysaccharide (LPS) [21] = test: Dissociation constant against lipopolysaccharide
In short: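 Isothermal titration calorimetry at 37 °C in 50 mM Tris pH 7.4, ligand and LPS in the same buffer. E. coli O111:B4 LPS was titrated in 35 injections at 360 s intervals into the cell holding the acylhomospermine, with stirring at 310 rpm. Controls injected LPS into buffer. KD was obtained from fitting the binding isotherm.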

Compound	IC50 [5] [µM]	ED50 (Lipopolysaccharide (LPS) [6]) [µM]	IC50 (Homo sapiens) [µM]	ED50 (Lipopolysaccharide (LPS) [8]) [µM]	also measured
CCCCCCCCCCCC(=O)NCCCNCCCNCCCCNCCCNCCCNC(=O)CCCCCCCCCCC	1.44	6.87	9.19		Dead (Mus musculus [1]): 5; Dead (Mus musculus [2]): 2; Dead (Mus musculus [3]): 1; Dead (Mus musculus [4]): 4; Dead (Mus musculus [7]): 4
CCCCCCCCC(=O)NCCCNCCCNCCCCNCCCN	52.5	0.92	31.1		
CCCCCCCCCCCCCCCCCCC(=O)NCCCN(CCCN(CCCCN(CCCNC(=O)OC(C)(C)C)C(=O)OC(C)(C)C)C(=O)OC(C)(C)C)C(=O)OC(C)(C)C				< 2	
NCCCNCCCCNCCCN				< 2	
POLYMYXIN B		1.2			
CCCCCCCCCCCCCCCCC(=O)NCCCNCCCNCCCCNCCCNCCCNC(=O)CCCCCCCCCCCCCCCC	14.2	52.5	37.1		
CCCCCCCCCC(=O)NCCCNCCCNCCCCNCCCNCCCNC(=O)CCCCCCCCC	1.47	0.76	10		
CCCCCCCCC(=O)NCCCN(CCCN(CCCCN(CCCNC(=O)OC(C)(C)C)C(=O)OC(C)(C)C)C(=O)OC(C)(C)C)C(=O)OC(C)(C)C				< 2	
CCCCCCCCCCCCCCC(=O)NCCCNCCCNCCCCNCCCN	3.69	1.35	2.27		
CCCCCCCCCCCCCCCCC(=O)NCCCN(CCCN(CCCCN(CCCNC(=O)OC(C)(C)C)C(=O)OC(C)(C)C)C(=O)OC(C)(C)C)C(=O)OC(C)(C)C				< 2	
CCCCCCCCCC(=O)NCCCNCCCNCCCCNCCCN	23.5	1.08	16.5		
CCCCCCCCCCCCCCC(=O)NCCCNCCCNCCCCNCCCNCCCNC(=O)CCCCCCCCCCCCCC	10.1	8.67	63.1		
CC(=O)NCCCN(CCCN(CCCCN(CCCNC(=O)OC(C)(C)C)C(=O)OC(C)(C)C)C(=O)OC(C)(C)C)C(=O)OC(C)(C)C				< 2	
CCCCCCCCCCCCCCCCCCC(=O)NCCCNCCCNCCCCNCCCN	4.35	2.44	2.31		
CCCCCCCCCCCCCCCCCCC(=O)NCCCNCCCNCCCCNCCCNCCCNC(=O)CCCCCCCCCCCCCCCCCC	13.9	66.7	120		
CC(=O)NCCCNCCCNCCCCNCCCN	171	107	36.6		
CCCCCCCCC(=O)NCCCNCCCNCCCCNCCCNCCCNC(=O)CCCCCCCC	2.05	0.33	4.88		Dead (Mus musculus [1]): 5; Dead (Mus musculus [9]): 5; Dead (Mus musculus [10]): 5; Dead (Mus musculus [11]): 4; Dead (Mus musculus [3]): 1
CC(C)(C)OC(=O)NCCCN(CCCCN(CCCN(CCCN)C(=O)OC(C)(C)C)C(=O)OC(C)(C)C)C(=O)OC(C)(C)C				< 2	
CCCCCCCCCCCCCCCCC(=O)NCCCNCCCNCCCCNCCCN	4.22	1.37	1.91		Dead (Mus musculus [1]): 5; Dead (Mus musculus [9]): 5; Dead (Mus musculus [12]): 2; Dead (Mus musculus [13]): 0; Dead (Mus musculus [14]): 0; Dead (Mus musculus [15]): 0; Dead (Mus musculus [16]): 5; Dead (Mus musculus [17]): 4; Dead (Mus musculus [18]): 0; Dead (Mus musculus [19]): 1; Dead (Mus musculus [20]): 1; Kd (Lipopolysaccharide (LPS) [21]): 1.21 µM
CCCCCCCCCCCCCCC(=O)NCCCN(CCCN(CCCCN(CCCNC(=O)OC(C)(C)C)C(=O)OC(C)(C)C)C(=O)OC(C)(C)C)C(=O)OC(C)(C)C				< 2	
CCCCCCCCCC(=O)NCCCN(CCCN(CCCCN(CCCNC(=O)OC(C)(C)C)C(=O)OC(C)(C)C)C(=O)OC(C)(C)C)C(=O)OC(C)(C)C				< 2	
